# Measured values reported in ChEMBL document CHEMBL4330076, “Quinazolin-2,4-dione-Based Hydroxamic Acids as Selective Histone Deacetylase-6 Inhibitors for Treatment of Non-Small Cell Lung Cancer” (J Med Chem, 2019).
# Experiments:
# [1] = AUC (0 to 24 hrs) in C57BL/6 mouse kidney at 40 mg/kg, po administered via gavage by LC-MS/MS analysis; type: ADME, organism-based; parameters: time < 24 hr, dose 40 mg/kg, route oral; conditions: in vivo
# [2] = tested on: Lewis lung carcinoma cell line; test: Induction of apoptosis in mouse LL/2 cells assessed as late apoptotic cells at 4 uM after 24 hrs in presence of paclitaxel by Annexin V/propidium iodide staining-based flow cytometric analysis (reference value: 8.7%); type: functional
# [3] = tested on: Lewis lung carcinoma cell line; test: Cytotoxicity against mouse LL/2 cells at 4 uM after 72 hrs in presence of paclitaxel by MTT assay relative to control; type: functional
# Outline: (§1)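 Mouse LL/2 cells treated with inhibitor alone or combined with paclitaxel for 3 days. Viability measured by MTT assay relative to untreated control.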
# [4] = Ratio of drug uptake in C57BL/6 mouse kidney at 40 mg/kg, po administered via gavage co-administered with paclitaxel at 10 mg/kg, ip by LC-MS/MS analysis to drug uptake in C57BL/6 mouse kidney at 40 mg/kg, po administered via gavage by LC-MS/MS analysis; type: ADME, organism-based; conditions: in vivo
# [5] = Drug uptake in C57BL/6 mouse lung at 40 mg/kg, po administered via gavage by LC-MS/MS analysis; type: ADME, organism-based; conditions: in vivo
# [6] = tested on: Lewis lung carcinoma cell line; test: Induction of apoptosis in mouse LL/2 cells assessed as viable cells at 4 uM after 24 hrs by Annexin V/propidium iodide staining-based flow cytometric analysis (reference value: 82.3%); type: functional
# [7] = Drug uptake in C57BL/6 mouse kidney at 40 mg/kg, po administered via gavage by LC-MS/MS analysis; type: ADME, organism-based; conditions: in vivo
# [8] = Drug uptake in C57BL/6 mouse liver at 40 mg/kg, po administered via gavage co-administered with paclitaxel at 10 mg/kg, ip by LC-MS/MS analysis; type: ADME, organism-based; conditions: in vivo
# [9] = tested on: Lewis lung carcinoma cell line; test: Induction of apoptosis in mouse LL/2 cells assessed as necrotic cells at 4 uM after 24 hrs in presence of paclitaxel by Annexin V/propidium iodide staining-based flow cytometric analysis (reference value: 7.3%); type: functional
# A549 [10] = test: Induction of apoptosis in human A549 cells assessed as viable cells at 4 uM after 24 hrs by Annexin V/propidium iodide staining-based flow cytometric analysis (reference value: 96.2%); type: functional
# [11] = Drug metabolism in C57BL/6 mouse lung assessed as hydrolysis metabolite formation at 40 mg/kg, po administered via gavage by LC-MS/MS analysis; type: ADME, organism-based; conditions: in vivo
# [12] = tested on: Lewis lung carcinoma cell line; test: Cytotoxicity against mouse LL/2 cells at 4 uM after 72 hrs by MTT assay relative to control; type: functional; outline: as §1
# [13] = Drug uptake in C57BL/6 mouse liver at 40 mg/kg, po administered via gavage by LC-MS/MS analysis; type: ADME, organism-based; conditions: in vivo
# [14] = AUC (0 to 24 hrs) in C57BL/6 mouse lung at 40 mg/kg, po administered via gavage by LC-MS/MS analysis; type: ADME, organism-based; parameters: time < 24 hr, dose 40 mg/kg, route oral; conditions: in vivo
# [15] = Ratio of drug uptake in C57BL/6 mouse plasma at 40 mg/kg, po administered via gavage co-administered with paclitaxel at 10 mg/kg, ip by LC-MS/MS analysis to drug uptake in C57BL/6 mouse plasma at 40 mg/kg, po administered via gavage by LC-MS/MS analysis; type: ADME, organism-based; conditions: in vivo
# [16] = biological target: T1, Protein deacetylase HDAC6 (Homo sapiens, UniProt Q9UBN7); test: Competitive inhibition of human HDAC6 CD2 expressed in Escherichia coli BL21 (RIL) using Boc-Lys (Ac)-AMC as substrate preincubated for 10 mins followed by substrate addition and measured after 30 mins by fluorescence assay
# T1 sequence (Q9UBN7 whole entry): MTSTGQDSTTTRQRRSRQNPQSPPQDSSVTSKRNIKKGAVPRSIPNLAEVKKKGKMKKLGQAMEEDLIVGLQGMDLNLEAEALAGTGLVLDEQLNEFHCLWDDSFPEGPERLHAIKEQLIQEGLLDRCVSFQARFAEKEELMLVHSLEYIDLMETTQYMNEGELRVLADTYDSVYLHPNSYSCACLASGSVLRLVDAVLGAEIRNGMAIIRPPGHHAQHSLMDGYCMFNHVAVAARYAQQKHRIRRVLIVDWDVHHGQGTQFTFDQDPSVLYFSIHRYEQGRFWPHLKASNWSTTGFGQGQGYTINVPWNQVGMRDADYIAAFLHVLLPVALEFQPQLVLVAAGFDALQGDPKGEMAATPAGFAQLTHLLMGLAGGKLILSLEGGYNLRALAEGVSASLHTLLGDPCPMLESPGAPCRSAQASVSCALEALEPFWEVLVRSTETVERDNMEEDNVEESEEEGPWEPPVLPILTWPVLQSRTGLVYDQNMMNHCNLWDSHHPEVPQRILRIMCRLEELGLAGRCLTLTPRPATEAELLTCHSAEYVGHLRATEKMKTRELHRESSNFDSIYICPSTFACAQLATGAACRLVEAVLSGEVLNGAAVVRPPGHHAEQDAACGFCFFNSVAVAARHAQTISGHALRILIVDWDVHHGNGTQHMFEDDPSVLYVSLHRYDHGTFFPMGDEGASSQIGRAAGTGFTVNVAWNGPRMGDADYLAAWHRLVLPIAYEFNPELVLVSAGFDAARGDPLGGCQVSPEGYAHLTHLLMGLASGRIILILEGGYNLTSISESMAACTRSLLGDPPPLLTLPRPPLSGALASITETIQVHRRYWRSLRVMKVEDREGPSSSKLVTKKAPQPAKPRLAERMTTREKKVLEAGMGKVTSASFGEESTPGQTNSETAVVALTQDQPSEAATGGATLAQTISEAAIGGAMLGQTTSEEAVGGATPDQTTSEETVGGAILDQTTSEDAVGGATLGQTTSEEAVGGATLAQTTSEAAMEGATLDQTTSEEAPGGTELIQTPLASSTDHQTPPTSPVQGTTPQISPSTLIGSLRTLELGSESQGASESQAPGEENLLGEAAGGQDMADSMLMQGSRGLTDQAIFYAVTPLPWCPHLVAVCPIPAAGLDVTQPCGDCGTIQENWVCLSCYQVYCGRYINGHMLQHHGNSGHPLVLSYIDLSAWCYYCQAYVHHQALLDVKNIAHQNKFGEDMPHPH
# [17] = Drug metabolism in C57BL/6 mouse plasma assessed as hydrolysis metabolite formation at 40 mg/kg, po administered via gavage by LC-MS/MS analysis; type: ADME, organism-based; conditions: in vivo
# [18] = Drug metabolism in C57BL/6 mouse liver assessed as hydrolysis metabolite formation at 40 mg/kg, po administered via gavage by LC-MS/MS analysis; type: ADME, organism-based; conditions: in vivo
# [19] = tested on: Lewis lung carcinoma cell line; test: Induction of apoptosis in mouse LL/2 cells assessed as early apoptotic cells at 4 uM after 24 hrs by Annexin V/propidium iodide staining-based flow cytometric analysis (reference value: 1.8%); type: functional
# A549 [20] = test: Induction of apoptosis in human A549 cells assessed as early apoptotic cells at 4 uM after 24 hrs by Annexin V/propidium iodide staining-based flow cytometric analysis (reference value: 1.2%); type: functional
# [21] = biological target: T1, Protein deacetylase HDAC6; test: Competitive inhibition of human full-length recombinant HDAC6 expressed in baculovirus infected Sf9 insect cells using Boc-Lys (Ac)-AMC as substrate preincubated for 10 mins followed by substrate addition and measured after 30 mins by fluorescence assay
compound,measurement,setting,value
O=C(NO)c1ccc(Cn2c(=O)n(CCc3ccccc3)c(=O)c3ccccc32)cc1,AUC,[1],1903 ng·h/g
same,Activity,[2],21.2%
same,Activity,[3],80 - 90%
same,Ratio,[4],3
same,Drug uptake,[5],212 ng/g
same,Activity,[6],85.8%
same,Drug uptake,[7],130 ng/g
same,Drug uptake,[8],719 ng/g
same,Activity,[9],5.3%
same,Activity,A549 [10],97.4%
same,Drug metabolism,[11],Metabolite_Detected
same,Activity,[12],10%
same,Drug uptake,[13],782 ng/g
same,AUC,[14],1335 ng·h/g
same,Ratio,[15],12.3
same,Ki,[16],3.7 nM
same,Drug metabolism,[17],Metabolite_Detected
same,Drug metabolism,[18],Metabolite_Detected
same,Activity,[19],1.5%
same,Activity,A549 [20],1.3%
same,Ki,[21],1.6 nM
